Data set [1] has as its system NCI-H460. In words: Cytotoxicity against human NCI-H460 cells after 72 hrs by MTT assay. Format: functional, cell-based. As to conditions: NCI-H460, 72 h. In outline: (§1)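 Seeding in 96-well plates at 1000 (NCI-H460), 2000 (NCI-H460/R) or 4000 (HaCaT) cells/well, treated after 24 h for 72 h. MTT at 0.4 mg/mL final, 4 h at 37 °C. Formazan dissolved in DMSO, absorbance read at 540 nm. Inhibition % = (1 − A treated/A untreated)×100. IC30 and IC50 obtained by linear regression.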
A general note: Tetrazolium assays rely on reduction of a dye to a coloured formazan, in cell work by metabolically active cells.

Data set [2] deals with NCI-H460. The data set can be described thus: Cytotoxicity against multidrug resistant human NCI-H460 cells after 72 hrs by MTT assay. Format: functional, cell-based. As to conditions: NCI-H460, 72 h. In outline: as §1
The subject of data set [3] is HaCaT. In words: Cytotoxicity against human HaCaT cells after 72 hrs by MTT assay. In kind it is cell-based. As to conditions: for IC50: Homo sapiens, HaCaT; for IC30: human, hacat. In a few lines:
as §1

Data set [4] deals with NCI-H460. The data set can be described thus: Selectivity ratio of IC30/IC50 for human NCI-H460 cells to IC30/IC50 for multidrug resistant human NCI-H460 cells. Format: functional. In a few lines:
(§2)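 Fold threshold of 1.5 used to call selectivity to cancer cells, resistance, or selectivity to MDR cells.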

Data set [5] relates to NCI-H460. The data set can be described thus: Induction of apoptosis in human NCI-H460 cells assessed as live cells at 25 uM after 72 hrs by annexin-V/propidium iodide staining-based flow cytometric analysis (reference value: 98.3%). Format: functional. A general note: In flow cytometry, cells or beads pass a laser one at a time.
Data set [6] has as its system NCI-H460. The data set can be described thus: Induction of apoptosis in human NCI-H460 cells assessed as early apoptotic cells at 25 uM after 72 hrs by annexin-V/propidium iodide staining-based flow cytometric analysis (reference value: 0.3%). In kind it is functional.
Data set [7] relates to NCI-H460. In words: Induction of apoptosis in human NCI-H460 cells assessed as late apoptotic/necrotic cells at 25 uM after 72 hrs by annexin-V/propidium iodide staining-based flow cytometric analysis (reference value: 0.2%). In kind it is functional.
The subject of data set [8] is NCI-H460. The data set can be described thus: Induction of apoptosis in human NCI-H460 cells assessed as dead cells at 25 uM after 72 hrs by annexin-V/propidium iodide staining-based flow cytometric analysis (reference value: 1.2%). Format: functional.
Data set [9] relates to NCI-H460. The data set can be described thus: Induction of apoptosis in multidrug resistant human NCI-H460 cells assessed as live cells at 25 uM after 72 hrs by annexin-V/propidium iodide staining-based flow cytometric analysis (reference value: 96.4%). Format: functional.
In data set [10] the test system is NCI-H460. In words: Induction of apoptosis in multidrug resistant human NCI-H460 cells assessed as early apoptotic cells at 25 uM after 72 hrs by annexin-V/propidium iodide staining-based flow cytometric analysis (reference value: 1.1%). Format: functional.
Data set [11] relates to NCI-H460. The data set can be described thus: Induction of apoptosis in multidrug resistant human NCI-H460 cells assessed as late apoptotic/necrotic cells at 25 uM after 72 hrs by annexin-V/propidium iodide staining-based flow cytometric analysis (reference value: 1%). Format: functional.
Data set [12] relates to NCI-H460. In words: Induction of apoptosis in multidrug resistant human NCI-H460 cells assessed as dead cells at 25 uM after 72 hrs by annexin-V/propidium iodide staining-based flow cytometric analysis (reference value: 1.5%). In kind it is functional.
A short description of data set [13]: Induction of apoptosis in human HaCaT cells assessed as live cells at 25 uM after 72 hrs by annexin-V/propidium iodide staining-based flow cytometric analysis (reference value: 96.8%). In kind it is cell-based. As to conditions: read-out: Activity.
For data set [14], the system named is HaCaT. In words: Induction of apoptosis in human HaCaT cells assessed as early apoptotic cells at 25 uM after 72 hrs by annexin-V/propidium iodide staining-based flow cytometric analysis (reference value: 0.2%). In kind it is cell-based.
For data set [15], the system named is HaCaT. The data set can be described thus: Induction of apoptosis in human HaCaT cells assessed as late apoptotic/necrotic cells at 25 uM after 72 hrs by annexin-V/propidium iodide staining-based flow cytometric analysis (reference value: 0.2%). Format: cell-based.
In data set [16] the test system is HaCaT. The data set can be described thus: Induction of apoptosis in human HaCaT cells assessed as dead cells at 25 uM after 72 hrs by annexin-V/propidium iodide staining-based flow cytometric analysis (reference value: 2.8%). Format: cell-based.
Data set [17] can be described thus: Selectivity ratio of IC30/IC50 for human HaCaT cells to IC30/IC50 for human NCI-H460 cells. In kind it is ADME, cell-based. The note with it: HaCaT cells versus NCI-H460 cells. In outline:
as §2

Data set [18] can be described thus: Selectivity ratio of IC30/IC50 for human HaCaT cells to IC30/IC50 for multidrug resistant human NCI-H460 cells. As to conditions: HaCaT cells versus multidrug resistant NCI-H460 cells. In kind it is ADME, cell-based. In a few lines:
as §2

Data set [19] deals with NCI-H460. The data set can be described thus: Induction of superoxide anion generation in multidrug resistant human NCI-H460 cells at 25 uM after 72 hrs by DHE staining-based flow cytometric analysis relative to control. Format: functional, cell-based. In outline:
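Seeded as for cell death (50,000 or 100,000 cells/well), treated 72 h at 25 µM, with CDDP 5 µM as control. Adherent cells trypsinized and loaded with 1 µM DHE for 30 min at 37 °C in the dark, then washed twice in PBS. Flow cytometry at ex 488/em 585 nm (FL2-H). Mean fluorescence intensity corrected for autofluorescence and compared with untreated control.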

Data set [20] deals with Micrococcus luteus. The data set can be described thus: Antibacterial activity against Micrococcus luteus ATCC 4698 by broth microdilution method. Format: functional. The note with it: NCTC 2665. In a few lines: (§3)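 Broth microdilution per NCCLS. Compounds dissolved in DMSO as 10 mg/mL stock, diluted in Mueller Hinton broth (bacteria) or Sabouraud dextrose broth (fungi). Amikacin served as the positive control for bacteria and nystatin for fungi.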
A general note: In broth dilution the organism is exposed to a series of concentrations in liquid medium.

The subject of the next data set is Clostridium sporogenes. The data set can be described thus: Antibacterial activity against Clostridium sporogenes ATCC 19404 by broth microdilution method. In kind it is functional. In outline:
as §3

A further data set concerns Proteus hauseri. In words: Antibacterial activity against Proteus hauseri ATCC 13315 by broth microdilution method. In kind it is functional. In a few lines: as §3
For a further data set, the system named is Salmonella enteritidis. The data set can be described thus: Antibacterial activity against Salmonella enterica subsp. enterica serovar Enteritidis ATCC 13076 by broth microdilution method. In kind it is functional. In outline: as §3
For the next data set, the system named is Pseudomonas aeruginosa. The data set can be described thus: Antibacterial activity against Pseudomonas aeruginosa ATCC 9027 by broth microdilution method. Format: functional. In outline:
as §3

In the next data set the test system is Candida albicans. The data set can be described thus: Antifungal activity against Candida albicans ATCC 10231 by broth microdilution method. In kind it is functional. In a few lines: as §3
For the next data set, the system named is Saccharomyces cerevisiae. In words: Antifungal activity against Saccharomyces cerevisiae ATCC 9763 by broth microdilution method. Format: functional. In a few lines:
as §3

In a further data set the test system is Aspergillus brasiliensis. The data set can be described thus: Antifungal activity against Aspergillus brasiliensis ATCC 16404 by broth microdilution method. In kind it is functional. In outline: as §3
Another data set has as its system Kocuria rhizophila. The data set can be described thus: Antibacterial activity against Kocuria rhizophila ATCC 9341 by broth microdilution method. As to conditions: DC2201. Format: functional. In a few lines:
as §3

The subject of another data set is Bacillus spizizenii. The data set can be described thus: Antibacterial activity against Bacillus subtilis ATCC 6633 by broth microdilution method. In kind it is functional. In outline: as §3
The test system of data set [21] is Micrococcus luteus. The data set can be described thus: Antibacterial activity against Micrococcus luteus ATCC 10240 by broth microdilution method. Format: functional. In a few lines: as §3

These results are taken from ChEMBL document CHEMBL3822380, “Simple avarone mimetics as selective agents against multidrug resistant cancer cells” (Eur J Med Chem, 2016).

SMILES strings stand for the structures. ≈ marks a conversion by molar mass, not a printed value. Calls of active or inactive are those of the source.

Regarding `CCCCNC1=CC(=O)C=C(C[C@]2(C)[C@@H](C)CC[C@]3(C)C(C)=CCC[C@@H]23)C1=O`, the figures for the IC30 with NCI-H460 [1], in the data set on NCI-H460 [2] and in the data set on HaCaT [3] were 9 µM, 3 µM and 11 µM, respectively. The IC50 came out at 16 µM in the data set on NCI-H460 [1], 6 µM with NCI-H460 [2] and 16 µM in the data set with HaCaT [3]. Besides, the selectivity ratio result in the data set with NCI-H460 [4] is recorded as “<=1.5”.
Turning to `CC1=CCC[C@H]2[C@](C)(CC3=CC(=O)C(NCCc4ccccc4)=CC3=O)[C@@H](C)CC[C@]12C`, the Activity in the data set with NCI-H460 [5] worked out at 92%; with NCI-H460 [6] it was 0.3%; with NCI-H460 [7] it was 0.5%; in the data set on NCI-H460 [8], 7.2%; in the data set on NCI-H460 [9], 94.9%; in the data set with NCI-H460 [10] it was 0.4%. Further, the Activity in the data set with NCI-H460 [11] was 0.6%; in the data set with NCI-H460 [12] it was 4.1%; in the data set with HaCaT [14] it was 0.3%; with HaCaT [15], 1%; in the data set with HaCaT [16], 9.2%. The viability at 72 h, 25 µM in data set [13] came to 89.5%. Further, the IC30 in the data set on NCI-H460 [1] was found to be 75 µM; in the data set with NCI-H460 [2], 10 µM; in the data set on HaCaT [3], 76 µM. The figures for the IC50 with NCI-H460 [1], in the data set on NCI-H460 [2] and with HaCaT [3] were more than 100 µM, 91 µM and more than 100 µM, respectively. Besides, the values for the selectivity ratio (in [17]; in data set [18]; in the data set with NCI-H460 [4]) were not above 1.5, not above 1.5 and “<=1.5”, respectively. Besides, in the data set with NCI-H460 [19], the result was inactive.
For the compound `CCCCNC1=CC(=O)C(C[C@]2(C)[C@@H](C)CC[C@]3(C)C(C)=CCC[C@@H]23)=CC1=O`, the IC30 is 91 µM with NCI-H460 [1], 24 µM with NCI-H460 [2] and 86 µM in the data set on HaCaT [3]. The IC50 in the data set on NCI-H460 [1], in the data set with NCI-H460 [2] and with HaCaT [3] was more than 100 µM each time. For the same compound, the results for the selectivity ratio (in data set [17]; in [18]; in the data set with NCI-H460 [4]) were not above 1.5, not above 1.5 and “<=1.5”, respectively.
On to `CC(C)(C)C1=CC(=O)C(NCCc2ccccc2)=CC1=O`, for which the MIC was found to be 2210 µM (≈ 626 µg/mL) against Micrococcus luteus [20]; 2210 µM (≈ 626 µg/mL) with Clostridium sporogenes; 2210 µM (≈ 626 µg/mL) in the data set with Proteus hauseri; 4420 µM (≈ 1250 µg/mL) in the data set on Salmonella enteritidis; 2210 µM (≈ 626 µg/mL) in the data set with Pseudomonas aeruginosa; 2210 µM (≈ 626 µg/mL) against Candida albicans. Further, the MIC in the data set on Saccharomyces cerevisiae is 2210 µM (≈ 626 µg/mL); against Aspergillus brasiliensis it was 1110 µM (≈ 313 µg/mL); against Kocuria rhizophila it was 2210 µM (≈ 626 µg/mL); against Bacillus spizizenii it was 4420 µM (≈ 1250 µg/mL); against Micrococcus luteus [21], 4420 µM (≈ 1250 µg/mL). Further, the Activity in the data set on NCI-H460 [5] was 80.8%; with NCI-H460 [6] it was 0.8%; with NCI-H460 [7] it was 5.4%; in the data set on NCI-H460 [8], 13%; in the data set with NCI-H460 [9], 81%; in the data set with NCI-H460 [10] it was 1.3%. Further, the Activity with NCI-H460 [11] is 3.6%; in the data set on NCI-H460 [12], 14.1%; in the data set with HaCaT [14], 0.8%; in the data set on HaCaT [15], 1.7%; with HaCaT [16], 8.3%. In data set [13], the viability at 72 h, 25 µM was determined as 89.2%. In addition, the IC30 was 17 µM with NCI-H460 [1], 11 µM in the data set with NCI-H460 [2] and more than 100 µM with HaCaT [3]. The figures for the IC50 in the data set with NCI-H460 [1], in the data set on NCI-H460 [2] and in the data set on HaCaT [3] were 35 µM, 33 µM and more than 100 µM, respectively. Besides, the selectivity ratio in [17] and in data set [18] was not above 1.5 in each case. Also, the result in the data set with NCI-H460 [19] was inactive.

One may read the IC30 as the point of the concentration-response curve where the effect stands at 30%. Read a high IC30 as a need for much substance. The term IC50 denotes the midpoint of a concentration-inhibition curve. A higher IC50 goes with weaker potency. As usually defined, the MIC is the lowest concentration that inhibits growth of the organism.
